Source: ChEMBL document CHEMBL1123311, “Synthesis and antitumor and antiviral properties of 5-halo- and 5-(trifluoromethyl)-2'-deoxyuridine 3',5'-cyclic monophosphates and neutral triesters” (1986)
Converted amounts (≈) assume the structure as drawn.

tested on: Human alphaherpesvirus 2; assay: Evaluation of antiviral activity against Herpes simplex virus type 2 (HSV-2) strain 196.; format: functional; conditions: not given
Method in brief: (§1)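 Virus-induced cytopathogenicity scored in primary rabbit kidney cell cultures. Value is the minimum concentration reducing cytopathogenicity by 50%. Cytotoxicity on uninfected cells was read as the minimal concentration causing a microscopically detectable change in normal cell morphology, tested up to 400 μg/mL.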

SMILES | MIC50
O=c1[nH]c(=O)n([C@H]2C[C@@H]3OP(=O)(OCc4ccccc4)OC[C@H]3O2)cc1I (some centres undefined) | 70 µg/mL (≈ 138 µM)
O=c1[nH]c(=O)n([C@H]2C[C@H](O)[C@@H](CO)O2)cc1I [IDOXURIDINE] | 0.4 µg/mL (≈ 1.13 µM)
N.O=c1[nH]c(=O)n([C@H]2C[C@@H]3O[PH](O)(O)OC[C@H]3O2)cc1Br | 20 µg/mL
COP1(=O)OC[C@H]2O[C@@H](n3cc(I)c(=O)[nH]c3=O)C[C@@H]2O1 (some centres undefined) | 300 µg/mL (≈ 698 µM)
N.O=c1[nH]c(=O)n([C@H]2C[C@@H]3O[PH](O)(O)OC[C@H]3O2)cc1C(F)(F)F | 40 µg/mL

tested on: Human alphaherpesvirus 2; assay: Evaluation of antiviral activity against Herpes simplex virus type 2 (HSV-2) strain G; format: functional; conditions: not given; method in brief: as §1

SMILES | MIC50
O=c1[nH]c(=O)n([C@H]2C[C@@H]3OP(=O)(OCc4ccccc4)OC[C@H]3O2)cc1I (some centres undefined) | 20 µg/mL (≈ 39.5 µM)
O=c1[nH]c(=O)n([C@H]2C[C@H](O)[C@@H](CO)O2)cc1I [IDOXURIDINE] | 0.2 µg/mL (≈ 0.565 µM)
N.O=c1[nH]c(=O)n([C@H]2C[C@@H]3O[PH](O)(O)OC[C@H]3O2)cc1Br | 2 µg/mL
COP1(=O)OC[C@H]2O[C@@H](n3cc(I)c(=O)[nH]c3=O)C[C@@H]2O1 (some centres undefined) | 300 µg/mL (≈ 698 µM)
N.O=c1[nH]c(=O)n([C@H]2C[C@@H]3O[PH](O)(O)OC[C@H]3O2)cc1C(F)(F)F | 10 µg/mL

tested on: Human alphaherpesvirus 2; assay: Evaluation of antiviral activity against Herpes simplex virus type 2 (HSV-2) strain Lyons; format: functional; conditions: not given; method in brief: as §1

SMILES | MIC50
O=c1[nH]c(=O)n([C@H]2C[C@@H]3OP(=O)(OCc4ccccc4)OC[C@H]3O2)cc1I (some centres undefined) | 7 µg/mL (≈ 13.8 µM)
O=c1[nH]c(=O)n([C@H]2C[C@H](O)[C@@H](CO)O2)cc1I [IDOXURIDINE] | 0.1 µg/mL (≈ 0.282 µM)
N.O=c1[nH]c(=O)n([C@H]2C[C@@H]3O[PH](O)(O)OC[C@H]3O2)cc1Br | 2 µg/mL
COP1(=O)OC[C@H]2O[C@@H](n3cc(I)c(=O)[nH]c3=O)C[C@@H]2O1 (some centres undefined) | 150 µg/mL (≈ 349 µM)
N.O=c1[nH]c(=O)n([C@H]2C[C@@H]3O[PH](O)(O)OC[C@H]3O2)cc1C(F)(F)F | 10 µg/mL

tested on: Human alphaherpesvirus 1; assay: Compound was evaluated for the antiviral activity against Herpes simplex virus type 1 (HSV-1) strain F; format: functional; conditions: read-out: ID50 (the source's name); method in brief: as §1

SMILES | IC50
COP1(=O)OC[C@H]2O[C@@H](n3cc(I)c(=O)[nH]c3=O)C[C@@H]2O1 (some centres undefined) | 150 µg/mL (≈ 349 µM)

tested on: Human alphaherpesvirus 1; assay: Compound was evaluated for the antiviral activity against Herpes simplex virus type 1 (HSV-1) strain KOS.; format: functional; conditions: read-out: ID50 (the source's name); method in brief: as §1

SMILES | IC50
COP1(=O)OC[C@H]2O[C@@H](n3cc(I)c(=O)[nH]c3=O)C[C@@H]2O1 (some centres undefined) | 150 µg/mL (≈ 349 µM)

tested on: Human alphaherpesvirus 1; assay: Evaluation of antiviral activity against Herpes simplex virus type 1 (HSV-1) strain F; format: functional; conditions: not given; method in brief: as §1

SMILES | MIC50
O=c1[nH]c(=O)n([C@H]2C[C@@H]3OP(=O)(OCc4ccccc4)OC[C@H]3O2)cc1I (some centres undefined) | 7 µg/mL (≈ 13.8 µM)
O=c1[nH]c(=O)n([C@H]2C[C@H](O)[C@@H](CO)O2)cc1I [IDOXURIDINE] | 0.2 µg/mL (≈ 0.565 µM)
N.O=c1[nH]c(=O)n([C@H]2C[C@@H]3O[PH](O)(O)OC[C@H]3O2)cc1Br | 2 µg/mL
N.O=c1[nH]c(=O)n([C@H]2C[C@@H]3O[PH](O)(O)OC[C@H]3O2)cc1C(F)(F)F | 20 µg/mL

tested on: Human alphaherpesvirus 1; assay: Evaluation of antiviral activity against Herpes simplex virus type 1 (HSV-1) strain McIntyre; format: functional; conditions: not given; method in brief: as §1

SMILES | MIC50
O=c1[nH]c(=O)n([C@H]2C[C@@H]3OP(=O)(OCc4ccccc4)OC[C@H]3O2)cc1I (some centres undefined) | 20 µg/mL (≈ 39.5 µM)
O=c1[nH]c(=O)n([C@H]2C[C@H](O)[C@@H](CO)O2)cc1I [IDOXURIDINE] | 0.2 µg/mL (≈ 0.565 µM)
N.O=c1[nH]c(=O)n([C@H]2C[C@@H]3O[PH](O)(O)OC[C@H]3O2)cc1Br | 2 µg/mL
COP1(=O)OC[C@H]2O[C@@H](n3cc(I)c(=O)[nH]c3=O)C[C@@H]2O1 (some centres undefined) | 70 µg/mL (≈ 163 µM)
N.O=c1[nH]c(=O)n([C@H]2C[C@@H]3O[PH](O)(O)OC[C@H]3O2)cc1C(F)(F)F | 10 µg/mL

tested on: L1210; assay: Evaluation of antitumor activity against mutant murine leukemia L1210 cells; format: functional; conditions: Mus musculus, read-out: ID50 (the source's name)
Method in brief: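 Proliferation of mutant murine leukemia L1210/BdUrd cells, selected from parental L1210/0 for growth in 260 μg/mL 5-bromo-2'-deoxyuridine. Value is the dose inhibiting proliferation by 50%.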

SMILES | IC50
O=c1[nH]c(=O)n([C@H]2C[C@@H]3OP(=O)(OCc4ccccc4)OC[C@H]3O2)cc1I (some centres undefined) | > 100 µg/mL
O=c1[nH]c(=O)n([C@H]2C[C@H](O)[C@@H](CO)O2)cc1I [IDOXURIDINE] | > 500 µg/mL
N.O=c1[nH]c(=O)n([C@H]2C[C@@H]3O[PH](O)(O)OC[C@H]3O2)cc1Br | > 1000 µg/mL
N.O=c1[nH]c(=O)n([C@H]2C[C@@H]3O[PH](O)(O)OC[C@H]3O2)cc1C(F)(F)F | 22 µg/mL

tested on: L1210; assay: Evaluation of cytostatic activity by using antitumor assays against murine leukemia L1210 cells; format: functional; conditions: Mus musculus, read-out: ID50 (the source's name)

SMILES | IC50
O=c1[nH]c(=O)n([C@H]2C[C@@H]3OP(=O)(OCc4ccccc4)OC[C@H]3O2)cc1I (some centres undefined) | > 100 µg/mL
O=c1[nH]c(=O)n([C@H]2C[C@H](O)[C@@H](CO)O2)cc1I [IDOXURIDINE] | 16 µg/mL (≈ 45.2 µM)
N.O=c1[nH]c(=O)n([C@H]2C[C@@H]3O[PH](O)(O)OC[C@H]3O2)cc1Br | 457 µg/mL
N.O=c1[nH]c(=O)n([C@H]2C[C@@H]3O[PH](O)(O)OC[C@H]3O2)cc1C(F)(F)F | 0.116 µg/mL

tested on: Vesicular stomatitis virus; assay: Evaluation of antiviral activity against Vesicular stomatitis virus.; format: functional; conditions: not given; method in brief: as §1

SMILES | MIC50
O=c1[nH]c(=O)n([C@H]2C[C@@H]3OP(=O)(OCc4ccccc4)OC[C@H]3O2)cc1I (some centres undefined) | > 200 µg/mL
O=c1[nH]c(=O)n([C@H]2C[C@H](O)[C@@H](CO)O2)cc1I [IDOXURIDINE] | > 400 µg/mL
N.O=c1[nH]c(=O)n([C@H]2C[C@@H]3O[PH](O)(O)OC[C@H]3O2)cc1Br | > 400 µg/mL
COP1(=O)OC[C@H]2O[C@@H](n3cc(I)c(=O)[nH]c3=O)C[C@@H]2O1 (some centres undefined) | > 400 µg/mL
N.O=c1[nH]c(=O)n([C@H]2C[C@@H]3O[PH](O)(O)OC[C@H]3O2)cc1C(F)(F)F | > 400 µg/mL

tested on: Vaccinia virus; assay: Evaluation of antiviral activity against Vaccinia virus; format: functional; conditions: Orthopoxvirus vaccinia; method in brief: as §1

SMILES | MIC50
O=c1[nH]c(=O)n([C@H]2C[C@@H]3OP(=O)(OCc4ccccc4)OC[C@H]3O2)cc1I (some centres undefined) | 2 µg/mL (≈ 3.95 µM)
O=c1[nH]c(=O)n([C@H]2C[C@H](O)[C@@H](CO)O2)cc1I [IDOXURIDINE] | 0.2 µg/mL (≈ 0.565 µM)
N.O=c1[nH]c(=O)n([C@H]2C[C@@H]3O[PH](O)(O)OC[C@H]3O2)cc1Br | 1 µg/mL
COP1(=O)OC[C@H]2O[C@@H](n3cc(I)c(=O)[nH]c3=O)C[C@@H]2O1 (some centres undefined) | 20 µg/mL (≈ 46.5 µM)
N.O=c1[nH]c(=O)n([C@H]2C[C@@H]3O[PH](O)(O)OC[C@H]3O2)cc1C(F)(F)F | 0.4 µg/mL

tested on: Raji; assay: Evaluation of antitumor activity against thymidine kinase deficient Raji cell line; format: functional; conditions: Homo sapiens, read-out: ID50 (the source's name)

SMILES | IC50
O=c1[nH]c(=O)n([C@H]2C[C@@H]3OP(=O)(OCc4ccccc4)OC[C@H]3O2)cc1I (some centres undefined) | > 100 µg/mL
O=c1[nH]c(=O)n([C@H]2C[C@H](O)[C@@H](CO)O2)cc1I [IDOXURIDINE] | > 500 µg/mL
N.O=c1[nH]c(=O)n([C@H]2C[C@@H]3O[PH](O)(O)OC[C@H]3O2)cc1Br | > 1000 µg/mL
N.O=c1[nH]c(=O)n([C@H]2C[C@@H]3O[PH](O)(O)OC[C@H]3O2)cc1C(F)(F)F | ≥ 500 µg/mL

molecular target: Thymidylate synthase (Mus musculus) (UniProt P07607); assay: Compound was evaluated for the inhibition of L1210 Thymidylate synthase; conditions: not given
Sequence (P07607 whole entry, looked up): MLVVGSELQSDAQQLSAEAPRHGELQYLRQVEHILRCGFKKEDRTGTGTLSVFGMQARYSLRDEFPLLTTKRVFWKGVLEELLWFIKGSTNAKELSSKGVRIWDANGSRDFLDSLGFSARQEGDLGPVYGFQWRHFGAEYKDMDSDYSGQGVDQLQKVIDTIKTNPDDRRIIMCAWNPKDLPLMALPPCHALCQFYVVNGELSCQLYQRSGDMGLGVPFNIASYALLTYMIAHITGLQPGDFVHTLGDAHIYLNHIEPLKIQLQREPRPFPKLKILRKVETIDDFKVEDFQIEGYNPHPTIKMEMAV
Method in brief: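 Thymidylate (dTMP) synthetase inhibition measured with a partially purified extract of L1210 cells as the enzyme source.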

SMILES | Ki/Km
N.O=c1[nH]c(=O)n([C@H]2C[C@@H]3O[PH](O)(O)OC[C@H]3O2)cc1Br | > 354
N.O=c1[nH]c(=O)n([C@H]2C[C@@H]3O[PH](O)(O)OC[C@H]3O2)cc1C(F)(F)F | 30.4

organism: Homo sapiens; assay: Evaluation for antitumor activity against human lymphoblast Raji cells; format: functional; conditions: not given

SMILES | ID50
O=c1[nH]c(=O)n([C@H]2C[C@@H]3OP(=O)(OCc4ccccc4)OC[C@H]3O2)cc1I (some centres undefined) | 69 µg/mL (≈ 136 µM)

same assay, conditions: Homo sapiens, Raji; read-out: ID50 (the source's name)

SMILES | IC50
O=c1[nH]c(=O)n([C@H]2C[C@@H]3OP(=O)(OCc4ccccc4)OC[C@H]3O2)cc1I (some centres undefined) | > 100 µg/mL
O=c1[nH]c(=O)n([C@H]2C[C@H](O)[C@@H](CO)O2)cc1I [IDOXURIDINE] | 8 µg/mL (≈ 22.6 µM)
N.O=c1[nH]c(=O)n([C@H]2C[C@@H]3O[PH](O)(O)OC[C@H]3O2)cc1Br | 224 µg/mL
N.O=c1[nH]c(=O)n([C@H]2C[C@@H]3O[PH](O)(O)OC[C@H]3O2)cc1C(F)(F)F | 1.81 µg/mL

tested on: Human alphaherpesvirus 1; assay: Evaluation of antiviral activity against Herpes simplex virus type 1 (HSV-1) strain KOS.; format: functional; conditions: not given; method in brief: as §1

SMILES | MIC50
O=c1[nH]c(=O)n([C@H]2C[C@@H]3OP(=O)(OCc4ccccc4)OC[C@H]3O2)cc1I (some centres undefined) | 20 µg/mL (≈ 39.5 µM)
O=c1[nH]c(=O)n([C@H]2C[C@H](O)[C@@H](CO)O2)cc1I [IDOXURIDINE] | 0.2 µg/mL (≈ 0.565 µM)
N.O=c1[nH]c(=O)n([C@H]2C[C@@H]3O[PH](O)(O)OC[C@H]3O2)cc1Br | 2 µg/mL
N.O=c1[nH]c(=O)n([C@H]2C[C@@H]3O[PH](O)(O)OC[C@H]3O2)cc1C(F)(F)F | 10 µg/mL
